Reference: publication PMC8994735 (Targeted Oncology, 2021)
Read-outs that look alike come from different tables or passages of the source.

Test system: East Asian patients with advanced nonhematologic malignancies
Format: in vivo, human
Method in brief: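 AEs were graded by NCI CTCAE v4.03 in all patients receiving ≥ 1 oral dose, given once daily or once weekly in 28-day cycles for up to 12 months. Follow-up lasted 30 days after the last dose. Entry required ECOG 0–1, fasting glucose ≤ 130 mg/dL and triglycerides ≤ 300 mg/dL. Summaries were descriptive.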

[1] = QW dose escalation 20 mg (n = 3)
[2] = QW dose escalation 30 mg (n = 3)

## CC(C)n1nc(-c2ccc3oc(N)nc3c2)c2c(N)ncnc21 [sapanisertib]
QW arm
  Treatment-related AE hyperglycemia: 50%
  Treatment-related AE nausea: 100%
[1]
  AEs resulting in discontinuation: 0 n (%)
  AEs resulting in dose interruption: 2 (67) n (%)
  AEs resulting in dose reduction: 0 n (%)
  Any AE: 3 (100) n (%)
  Any grade ≥ 3 AE: 3 (100) n (%)
  On-study deaths: 0 n (%)
  SAEs: 2 (67) n (%)
  Treatment-related AE: 3 (100) n (%)
  Treatment-related SAEs: 1 (33) n (%)
  Treatment-related grade ≥ 3 AE: 1 (33) n (%)
[2]
  AEs resulting in discontinuation: 1 (33) n (%)
  AEs resulting in dose interruption: 1 (33) n (%)
  AEs resulting in dose reduction: 0 n (%)
  Any AE: 3 (100) n (%)
  Any grade ≥ 3 AE: 1 (33) n (%)
  On-study deaths: 0 n (%)
  SAEs: 1 (33) n (%)
  Treatment-related AE: 3 (100) n (%)
  Treatment-related SAEs: 0 n (%)
  Treatment-related grade ≥ 3 AE: 0 n (%)
QW dosing n = 6
  AE by preferred term: Abdominal pain: 1 (17) n (%)
  AE by preferred term: Alanine aminotransferase increased: 3 (50) n (%)
  AE by preferred term: Anemia: 1 (17) n (%)
  AE by preferred term: Aspartate aminotransferase increased: 3 (50) n (%)
  AE by preferred term: Blood alkaline phosphatase increased: 4 (67) n (%)
  AE by preferred term: Blood bilirubin increased: 2 (33) n (%)
  AE by preferred term: Decreased appetite: 3 (50) n (%)
  AE by preferred term: Diarrhea: 1 (17) n (%)
  AE by preferred term: Erythema: 1 (17) n (%)
  AE by preferred term: Fatigue: 2 (33) n (%)
  AE by preferred term: Gamma-glutamyltransferase increased: 2 (33) n (%)
  AE by preferred term: Headache: 1 (17) n (%)
  AE by preferred term: Hiccups: 2 (33) n (%)
  AE by preferred term: Hyperglycemia: 4 (67) n (%)
  AE by preferred term: Hypokalemia: 1 (17) n (%)
  AE by preferred term: Lymphocyte count decreased: 1 (17) n (%)
  AE by preferred term: Nausea: 6 (100) n (%)
  AE by preferred term: Platelet count decreased: 1 (17) n (%)
  AE by preferred term: Pyrexia: 1 (17) n (%)
  AE by preferred term: Stomatitis: 2 (33) n (%)
  AE by preferred term: Vomiting: 3 (50) n (%)
  AE by preferred term: Weight decreased: 3 (50) n (%)
  Grade ≥ 3 AE: Alanine aminotransferase increased: 1 (17) n (%)
  Grade ≥ 3 AE: Aspartate aminotransferase increased: 1 (17) n (%)
  Grade ≥ 3 AE: Cholangitis acute: 1 (17) n (%)
  Grade ≥ 3 AE: Enteritis: 1 (17) n (%)
  Grade ≥ 3 AE: Gamma-glutamyltransferase increased: 2 (33) n (%)
  Grade ≥ 3 AE: Hyperglycemia: 1 (17) n (%)
  Grade ≥ 3 AE: Lymphocyte count decreased: 1 (17) n (%)
  Grade ≥ 3 AE: Malignant neoplasm progression: 1 (17) n (%)
  Patients with ≥ 1 grade 3 or higher AE: 4 (67) n (%)
QW total (n = 6)
  AEs resulting in discontinuation: 1 (17) n (%)
  AEs resulting in dose interruption: 3 (50) n (%)
  AEs resulting in dose reduction: 0 n (%)
  Any AE: 6 (100) n (%)
  Any grade ≥ 3 AE: 4 (67) n (%)
  On-study deaths: 0 n (%)
  SAEs: 3 (50) n (%)
  Treatment-related AE: 6 (100) n (%)
  Treatment-related SAEs: 1 (17) n (%)
  Treatment-related grade ≥ 3 AE: 1 (17) n (%)
Total n = 28
  AE by preferred term: Abdominal pain: 4 (14) n (%)
  AE by preferred term: Alanine aminotransferase increased: 7 (25) n (%)
  AE by preferred term: Anemia: 6 (21) n (%)
  AE by preferred term: Aspartate aminotransferase increased: 9 (32) n (%)
  AE by preferred term: Blood alkaline phosphatase increased: 4 (14) n (%)
  AE by preferred term: Blood bilirubin increased: 2 (7) n (%)
  AE by preferred term: Constipation: 4 (14) n (%)
  AE by preferred term: Decreased appetite: 14 (50) n (%)
  AE by preferred term: Diarrhea: 3 (11) n (%)
  AE by preferred term: Erythema: 3 (11) n (%)
  AE by preferred term: Erythema multiforme: 2 (7) n (%)
  AE by preferred term: Fatigue: 9 (32) n (%)
  AE by preferred term: Gamma-glutamyltransferase increased: 4 (14) n (%)
  AE by preferred term: Gastrointestinal inflammation: 2 (7) n (%)
  AE by preferred term: Headache: 3 (11) n (%)
  AE by preferred term: Hiccups: 2 (7) n (%)
  AE by preferred term: Hyperglycemia: 13 (46) n (%)
  AE by preferred term: Hypokalemia: 4 (14) n (%)
  AE by preferred term: Lymphocyte count decreased: 5 (18) n (%)
  AE by preferred term: Nausea: 17 (61) n (%)
  AE by preferred term: Neutrophil count decreased: 2 (7) n (%)
  AE by preferred term: Platelet count decreased: 7 (25) n (%)
  AE by preferred term: Pruritus: 2 (7) n (%)
  AE by preferred term: Pyrexia: 5 (18) n (%)
  AE by preferred term: Rash erythematous: 2 (7) n (%)
  AE by preferred term: Rash maculo-papular: 5 (18) n (%)
  AE by preferred term: Rash pustular: 2 (7) n (%)
  AE by preferred term: Stomatitis: 16 (57) n (%)
  AE by preferred term: Urticaria: 3 (11) n (%)
  AE by preferred term: Vomiting: 8 (29) n (%)
  AE by preferred term: Weight decreased: 10 (36) n (%)
  AE by preferred term: White blood cell count decreased: 4 (14) n (%)
  Grade ≥ 3 AE: Acute myocardial infarction: 1 (4) n (%)
  Grade ≥ 3 AE: Alanine aminotransferase increased: 1 (4) n (%)
  Grade ≥ 3 AE: Aspartate aminotransferase increased: 2 (7) n (%)
  Grade ≥ 3 AE: Blood creatine phosphokinase increased: 1 (4) n (%)
  Grade ≥ 3 AE: Cholangitis acute: 1 (4) n (%)
  Grade ≥ 3 AE: Decreased appetite: 1 (4) n (%)
  Grade ≥ 3 AE: Diarrhea: 1 (4) n (%)
  Grade ≥ 3 AE: Enteritis: 1 (4) n (%)
  Grade ≥ 3 AE: Gamma-glutamyltransferase increased: 3 (11) n (%)
  Grade ≥ 3 AE: Gastrointestinal inflammation: 1 (4) n (%)
  Grade ≥ 3 AE: Genital herpes: 1 (4) n (%)
  Grade ≥ 3 AE: Gingivitis: 1 (4) n (%)
  Grade ≥ 3 AE: Hyperglycemia: 1 (4) n (%)
  Grade ≥ 3 AE: Jaundice cholestatic: 1 (4) n (%)
  Grade ≥ 3 AE: Lymphocyte count decreased: 3 (11) n (%)
  Grade ≥ 3 AE: Malignant neoplasm progression: 1 (4) n (%)
  Grade ≥ 3 AE: Nausea: 2 (7) n (%)
  Grade ≥ 3 AE: Neutrophil count decreased: 1 (4) n (%)
  Grade ≥ 3 AE: Platelet count decreased: 1 (4) n (%)
  Grade ≥ 3 AE: Post herpetic neuralgia: 1 (4) n (%)
  Grade ≥ 3 AE: Pruritus: 1 (4) n (%)
  Grade ≥ 3 AE: Rash maculo-papular: 2 (7) n (%)
  Grade ≥ 3 AE: Rash pustular: 1 (4) n (%)
  Grade ≥ 3 AE: Renal impairment: 1 (4) n (%)
  Grade ≥ 3 AE: Sepsis: 1 (4) n (%)
  Grade ≥ 3 AE: Stomatitis: 2 (7) n (%)
  Grade ≥ 3 AE: Urticaria: 1 (4) n (%)
  Grade ≥ 3 AE: White blood cell count decreased: 1 (4) n (%)
  Patients with ≥ 1 grade 3 or higher AE: 18 (64) n (%)
Across all doses
  Patients reporting at least one AE: 100%
Both arms
  Discontinued treatment due to AEs: Four
Whole study
  On-study deaths: no on-study deaths
